The text below walks through data of ChEMBL document CHEMBL3580617, “Discovery of Benzimidazole CYP11B2 Inhibitors with in Vivo Activity in Rhesus Monkeys” (ACS Med Chem Lett, 2015).

In one test the test system is Rhesus monkey. Description: Reduction in aldosterone levels in low sodium diet fed rhesus monkey at 0.01 mg/kg, iv followed by 0.3 mg/kg ACTH dosing and measured 30 mins to 180 mins post ACTH administration by UPLC coupled with tandem mass spectrometry. The class given is functional, Macaca mulatta. In short, it runs like this: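 Anesthetized rhesus monkeys were given i.v. doses from 0.001 to 0.3 mg/kg. Plasma aldosterone and 11-deoxycortisol were quantified by LC-MS at time points up to 180 min postdose, and AUCs were determined for each. Plasma drug was measured at 90 min postdose. Free (unbound) concentrations were calculated from the measured fraction unbound in rhesus plasma.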

For test [1], the target named is T1, Alpha-2B adrenergic receptor (Homo sapiens, UniProt P18089).
T1 sequence (P18089 whole entry): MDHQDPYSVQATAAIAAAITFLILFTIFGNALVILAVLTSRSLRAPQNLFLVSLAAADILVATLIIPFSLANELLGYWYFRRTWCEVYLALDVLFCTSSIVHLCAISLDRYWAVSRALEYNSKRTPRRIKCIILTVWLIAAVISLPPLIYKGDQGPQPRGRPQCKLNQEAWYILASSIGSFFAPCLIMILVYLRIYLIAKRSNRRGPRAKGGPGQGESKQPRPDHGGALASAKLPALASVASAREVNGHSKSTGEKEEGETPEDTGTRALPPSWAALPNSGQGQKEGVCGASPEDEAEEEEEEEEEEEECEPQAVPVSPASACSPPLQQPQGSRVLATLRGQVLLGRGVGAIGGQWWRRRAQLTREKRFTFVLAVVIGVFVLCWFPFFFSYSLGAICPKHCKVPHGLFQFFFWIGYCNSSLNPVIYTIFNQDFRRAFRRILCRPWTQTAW
Description: Inhibition of adrenergic alpha-2B receptor (unknown origin). In short, it runs like this: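 Binding activity was profiled across a panel of 114 receptors, enzymes and ion channels, with an IC50 determined against any target that was hit.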

`CC(C)(O)c1cncc(-c2nc3ccc(F)cc3n2C2CC2)c1` [MSD-CYP11B2]: the “inhibition (INH)” value with Rhesus monkey is on record as 62%. Usually IC50 stands for the concentration needed to halve the response being measured. Regarding `Fc1cncc(-c2nc3cc(F)c(F)cc3n2C2CC2)c1`, in test [1], inhibition was half-maximal at 2490 nM (IC50).
